Assay outcomes (PubChem BioAssay)
This is one part of a sample in which hits are shown more often than they occur.
pCIP destab = p/CIP-EGFP fusion destabilizers, primary screen, fluorescence, F442A cells | Q05BA5 | 16 h | decrease of EGFP signal, % at 10 µM | actives 0.01% (n = 290,000) | AID 1984, 2009;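 active means EGFP signal decrease of at least 30% at 10 µM or well 3 SD below plate mean, unless failing retest; inactive means the rest, including hits failing retest or dose response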
CHOP UPR activ = activators of apoptotic CHOP UPR arm, primary screen, cell-based, CHO-CHOP luciferase reporter, luminescence, uHTS | UPR activation; percent of tunicamycin response over DMSO baseline | activation, % at 10 µM | actives 0.34% (n = 330,000);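 active means at 10 µM dose, activation of 40% or more, normalized to positive control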
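Dosing – one dose, 10 µM in 0.5% DMSO · System – CHO-CHOP cells, stable luciferase reporter of PERK-eIF2a-CHOP signalling · Input – 500 cells/well · Control set – tunicamycin 10 µg/mL final as positive, DMSO-only wells as negative · Timing – 6 h compound treatment, 37 °C · Measure – % activation vs tunicamycin · Technique – luminescence read with Steady-Glo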
Beta2AR agonist = beta2AR agonists driving receptor internalization, primary screen, cell-based, FAP fluorogen, flow cytometry; Beta-2 adrenergic receptor (Homo sapiens), P07550; Am2.2-beta2AR cells; response, % (concentration not given with the values); actives 0.43% (n = 340,000);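 active means response above a set limit, near 3 SD of response in nonfluorescent compounds, cut at about 42% in these data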
UPR XBP1 act = activators of adaptive XBP1 UPR arm, primary screen, cell-based, CHO-XBP1 luciferase reporter, luminescence, uHTS; actives 0.33% (n = 330,000); activation, % at 20 µM; IRE1-XBP1 UPR activation; percent of tunicamycin response, DMSO as zero;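 active means versus positive control, 20 µM dose yields 30% or more activation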
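Test system: CHO-XBP1 luciferase reporter cells | Buffer or medium: Serum-containing F12 medium, 10% FBS | Schedule: 6 h compound exposure at 37 °C, 5% CO2 | Detection: Steady-Glo luciferase glow luminescence, 10 min after reagent addition | Read-out basis: Activation, % of tunicamycin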
CHOP inhibitor = inhibitors of CHOP promoter induction, primary screen, cell-based, unfolded protein response, luciferase reporter. CHO-K1 CHOP-promoter luciferase, tunicamycin-induced, 15-18 h. inhibition, % at 10 µM. actives 3.8% (n = 220,000);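 active means compounds that reduced the stress-induced luciferase reporter signal by more than about 70% of percent inhibition, limit read from the data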
Dynein transport = inhibitors of GR-EGFP nuclear translocation, primary screen, dynein cargo transport inhibitor project, imaging, high-content, 3617.4 mouse cells; test concentration mostly 20 µM; stimulated with dexamethasone, 1 µM; stronger effect = lower value; z-score, hits read low; actives 0.47% (n = 220,000); AID 1381, 2008;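 active means plate z-score of nuclear minus cytoplasmic receptor signal below a set negative limit, without overly bright fluorescence or cell loss, cut at about -3.5 in these data, passing the limit was not always enough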;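 further: z-score of nuclear minus cytoplasmic ring GR-EGFP intensity difference per well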
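Buffer or medium: tet-free medium with charcoal-stripped serum / Also added: dexamethasone agonist, 1.0 µM final, for 30 min / Timing: induction 48 h, compound 1 h, agonist 30 min / Measured by: high-content fluorescence imaging after fixation / Read-out: nuclear-to-cytoplasmic GR-EGFP distribution per well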
Of the large screens only hits and unclear results are named; the others gave an inactive call.

CCOc1ccccc1N(CC)C(=O)c1ccc2c(=O)n3c(nc2c1)CCCCC3	none (no result: CHOP inhibitor, Dynein transport)
Cc1ccc(NC(=O)c2cccc(C(F)(F)F)c2)cc1NC(=O)c1[nH]cnc1C(N)=O	none (no result: pCIP destab, CHOP inhibitor, Dynein transport)
CCN(CC)S(=O)(=O)c1ccc(NC(=O)CSc2nnc(-c3ccc(F)cc3)o2)cc1	CHOP inhibitor 94
O=C(NCc1n[nH]c(=S)n1-c1ccc(F)cc1)c1ccc(S(=O)(=O)N2CCOCC2)cc1	CHOP inhibitor 81.9
CCOc1ccc(CN2CCN(CC(O)Cn3c4ccccc4c4ccccc43)CC2)cc1 (stereo unspecified)	CHOP inhibitor 108
O=S(=O)(c1ccc2c(c1)C(=NO)c1cc(S(=O)(=O)N3CCCCC3)ccc1-2)N1CCCCC1	pCIP destab 60, CHOP UPR activ 149, UPR XBP1 act 134 (no result: CHOP inhibitor)
COc1cccc(OCC(O)CN2CCC(CN3C(=O)c4cccc5cccc(c45)C3=O)CC2)c1 (stereo unspecified)	none
Cc1cc(N2CCCC2=O)cc(C)c1S(=O)(=O)NCCOc1ccc(C(C)(C)C)cc1	CHOP inhibitor 78
O=C(Nc1ncccc1Cl)C(Sc1ccccc1)c1ccccc1 (stereo unspecified)	CHOP inhibitor 75
O/N=C/c1cc(Br)cc(Br)c1OCc1ccccc1	CHOP inhibitor 92
COC(=O)c1sccc1N/N=C/c1cccc(OC)c1O	CHOP inhibitor 83.0
COc1ccc(C2NC(=O)c3sc4nc(C)c(C(C)=O)c(-c5ccc(Cl)cc5)c4c3N2)cc1 (stereo unspecified)	none
NS(=O)(=O)c1ccc(CNC(=O)C2CCCN2C(=O)c2cccs2)cc1 (stereo unspecified)	none (no result: pCIP destab, CHOP inhibitor, Dynein transport)
N#C/C(=C/c1ccc(F)cc1)c1nnc(NC(=O)c2ccccc2)s1	CHOP inhibitor 73
CC(C)(C)OC(=O)N1CCC(c2cc(=O)n3[nH]c(-c4ccc(Cl)cc4)cc3n2)CC1	CHOP inhibitor 70
CCN(CC)C(=O)CN(c1ccc(F)c(Cl)c1)S(C)(=O)=O	CHOP inhibitor 76
O=C(Nc1cc(S(=O)(=O)N2CCOCC2)ccc1N1CCCC1)c1ccc(Cl)cc1	none (no result: pCIP destab, CHOP inhibitor, Dynein transport)
Cc1[nH]nc(SCC(=O)NC2CCCCC2)c1[N+](=O)[O-]	none
Cc1cnc(NC(=O)c2cc3c(C)nn(-c4ccccc4)c3s2)s1	CHOP inhibitor 86
CCCSc1nc2c(c(=O)[nH]c(=O)n2C)n1Cc1ccccc1	none (no result: CHOP inhibitor, Dynein transport)
S=C1SCN(Cc2ccccc2)CN1Cc1ccccc1	none (no result: CHOP inhibitor, Dynein transport)
Cc1cc(C)c(OCCCCNCc2ccccc2)c(Cl)c1	CHOP inhibitor 75
Fc1ccc(NC(=S)Nc2cc(-c3ccccc3)[nH]n2)cc1Cl	CHOP inhibitor 70
Cc1ccc(Cl)cc1NC(=O)COC(=O)c1ccccc1O	none
CCS(=O)(=O)CCSc1nc2ccccc2s1	none
CCC(C)[C@H]1CNC(=S)N1CCC12CC3CC(CC(C3)C1)C2 (stereo partly specified)	CHOP inhibitor 80
COc1ccc(S(=O)(=O)N2CCOC2CNC(=O)C(=O)NCCc2c[nH]c3ccccc23)cc1C (stereo unspecified)	none
c1ccc(-c2cc(N3CCOCC3)nc(-c3ccccc3)n2)cc1	CHOP inhibitor 89
COc1ccc(Nc2nc(NC(C)(C)C)nc(N3CCCC3)n2)c(OC)c1	CHOP inhibitor 83.7
CCCOc1nc(C)cc(COC)c1C(N)=O	none
Cc1ccc(C)c(N2CCN(C(=S)NC3CCCCC3)CC2)c1	CHOP inhibitor 79
Cc1cccc(N2CCN(C(=S)NC3CCCCC3)CC2)c1C	none
CC(C)(C)c1ccc(/C=C/C(=O)N2CCc3ccccc3C2)cc1	none
COC(=O)c1c(NC(=O)c2ccco2)sc2c1CCC2	CHOP inhibitor 76
Cc1cc(NC(=O)COC(=O)c2ccc(OC(F)(F)F)cc2)no1	none (no result: pCIP destab, CHOP inhibitor, Dynein transport)
CC(C)NC(=S)Nc1ccc2nc3n(c(=O)c2c1)CCCCC3	none
COc1ccc(-c2csc3nc(C)n(-n4cccc4)c(=O)c23)cc1	none (no result: CHOP inhibitor)
Cc1nnc(NC(=O)c2cccc(F)c2)s1	none
Cc1nn(Cc2ccc(Cl)cc2)c(C)c1NC(=O)c1cc(-c2ccco2)on1	none
CCCOc1ncnc2c1[nH]c1ccccc12	CHOP inhibitor 71.8
CCOc1cc(/C=N/NC(=O)Cn2nc([N+](=O)[O-])cc2C)cc(Br)c1OCc1ccccc1F	CHOP inhibitor 78.3
COc1cc2nc(N3CCN(C(=O)OCc4ccccc4)C(C(=O)NC(C)(C)C)C3)nc(N)c2cc1OC (stereo unspecified)	none (no result: pCIP destab, CHOP UPR activ, Beta2AR agonist, UPR XBP1 act, Dynein transport)
CCOC(=O)CC1(NC(=O)c2cc(COc3c(F)cccc3F)on2)CCCCC1	none (no result: CHOP inhibitor, Dynein transport)
O=C(c1ccccc1)C1CCN(CC(=O)N2CCN(c3ccccc3)CC2)CC1	none
O=c1cc(-c2ccccc2Cl)oc2cc(O)cc(O)c12	none
S=C(Nc1cccc(Cl)c1)Nc1ccccc1Oc1ccccc1	CHOP inhibitor 73.6
CC(C)(C)N(Cc1ccccc1)C(=O)c1ccc(Cl)cc1[N+](=O)[O-]	none
CCN(CC)S(=O)(=O)c1ccc(N/N=C/c2ccc(O)cc2O)nc1	CHOP inhibitor 83
C=CCNC(=S)NNc1nc2c(c(=O)[nH]1)C1(CCCCC1)Cc1ccccc1-2	CHOP inhibitor 93
FC(F)(F)c1cc(-c2cccs2)nc2nc(N3CCOCC3)sc12	CHOP inhibitor 94
COc1ccc(Cl)cc1NC(=O)CN1CCC(n2nnc3cc(C)ccc32)CC1	CHOP inhibitor 73
COC(=O)/C=C1\C(=O)N(c2nc3ccc(OC)cc3s2)C(=S)N1c1ccc(F)cc1	CHOP UPR activ 73.1 (no result: Beta2AR agonist)
Cc1nn(Cc2ccc(F)cc2)c(C)c1NC(=O)c1cc(-c2ccc3c(c2)OCO3)on1	none
CN(C(=O)CSc1cc(Cl)ccc1Cl)C1CCS(=O)(=O)C1 (stereo unspecified)	none (no result: pCIP destab, CHOP inhibitor, Dynein transport)
Cc1ccc(C(C)C)cc1NC(=O)Nc1ccc([N+](=O)[O-])cc1	CHOP inhibitor 106
c1ccc(CN2CCC(Nc3nc(-c4cccs4)nc4ccccc34)CC2)cc1	CHOP inhibitor 75
COc1ccc(-c2cc(C(F)(F)F)nc(SCC(=O)NCCCN3CCOCC3)n2)cc1	none
CN(Cc1ccccc1)C(=O)CC(=O)N(C)Cc1ccccc1	none (no result: CHOP inhibitor, Dynein transport)
